Results on 8 compounds are retold here after ChEMBL document CHEMBL1140857 (Bioorg Med Chem, 2009).

pIC50, pKi: −log10 of the molar value.

One assay relates to RT-4. The assay is described as follows: Cytotoxicity against human RT4 cells at 20 uM after 96 hrs by crystal violet staining relative to control. The format is functional. Put shortly:
(§1)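 Cell lines from DSMZ (German collection). Cells exposed to 20 µM test substance at 37 °C for 96 h; medium removed and adherent (living) cells stained with crystal violet. Growth given as % of untreated control; averages of two independent experiments.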

Another assay deals with 5637. The assay is described as follows: Cytotoxicity against human 5637 cells at 20 uM after 96 hrs by crystal violet staining relative to control. The class given is functional. Put shortly: as §1
The next assay is filed under the species Sus scrofa. In words: Displacement of [3H]MK-801 from NMDA receptor in pig brain cortex at 1 uM.
Assay [1] in a line: Displacement of [3H][…] from opioid sigma2 receptor in rat liver homogenate in presence of (+)-pentazocine. The format is tissue-based. The essentials: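 Rat liver membranes (about 100 µg protein, 50 mM Tris pH 8.0) incubated 180 min at room temperature with six concentrations of test compound, 3 nM [3H]-ditolylguanidine (Kd 17.9 nM) and 500 nM (+)-pentazocine. […] IC50 by nonlinear regression, Ki by Cheng–Prusoff; triplicates, mean ± SEM of three experiments.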

The subject of a further assay is DAN-G. The assay is described as follows: Cytotoxicity against human DAN-G cells after 96 hrs at 20 uM by crystal violet staining relative to control. The class given is functional. The essentials:
as §1

Assay [2] has as its system A-427. The assay is described as follows: Cytotoxicity against human A427 cells after 96 hrs by crystal violet staining relative to control. The following applies: A-427, 96 h. The format is functional, cell-based. Put shortly:
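Crystal violet microtiter assay, 96 h exposure at 37 °C. Five serial dilutions from DMF stock solutions; concentrations giving T/C between 10% and 90% used, and IC50 calculated by least-squares analysis of dose–response curves.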

Assay [3] in a line: Cytotoxicity against human LCLC-103H cells at 20 uM after 96 hrs by crystal violet staining relative to control. The format is functional. The essentials: as §1
Assay [4] deals with Sigma non-opioid intracellular receptor 1 (Cavia porcellus, UniProt Q60492). The assay is described as follows: Displacement of [3H](+)-pentazocine from opioid sigma1 receptor in guinea pig brain homogenate. The class given is tissue-based. The essentials: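 Non-specific binding with 10 µM unlabeled (+)-pentazocine. Filtration, scintillation counting; IC50 by nonlinear regression, Ki by Cheng–Prusoff; triplicates, mean ± SEM of three independent experiments.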
Sigma non-opioid intracellular receptor 1, sequence (Q60492 whole entry): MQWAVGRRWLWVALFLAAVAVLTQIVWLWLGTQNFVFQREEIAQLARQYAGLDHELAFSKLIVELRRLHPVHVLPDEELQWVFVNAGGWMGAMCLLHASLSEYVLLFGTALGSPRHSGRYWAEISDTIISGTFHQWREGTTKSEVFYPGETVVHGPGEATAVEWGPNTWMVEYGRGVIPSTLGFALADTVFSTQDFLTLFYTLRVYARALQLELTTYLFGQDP
On the technique in general: Loss of bound radioactivity is the signal in a displacement assay; it reports binding, not function.

For the next assay, the system named is MCF7. The assay is described as follows: Cytotoxicity against human MCF7 cells after 96 hrs at 20 uM by crystal violet staining relative to control. The class given is functional. Put shortly: as §1
In assay [5] the test system is A-427. In words: Cytotoxicity against human A427 cells at 20 uM after 96 hrs by crystal violet staining relative to control. The format is functional. Put shortly: as §1
A short description of assay [6]: Selectivity ratio of Ki for rat sigma2 receptor to Ki for guinea pig sigma1 receptor.
A further assay is filed under the species Rattus norvegicus. The assay is described as follows: Displacement of [3H][…] from opioid sigma2 receptor in rat liver homogenate at 1 uM in presence of (+)-pentazocine. The format is tissue-based. The essentials:
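Rat liver membranes (about 100 µg protein, 50 mM Tris pH 8.0) with 3 nM [3H]-ditolylguanidine plus 500 nM (+)-pentazocine masking σ1, 180 min at room temperature. Test compound at 1 µM; inhibition of radioligand binding reported.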

For assay [7], the target named is Sigma non-opioid intracellular receptor 1 (Cavia porcellus) (UniProt Q60492). In words: Displacement of [3H](+)-pentazocine from opioid sigma1 receptor in guinea pig brain homogenate at 1 uM. The format is tissue-based. The essentials:
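Guinea pig brain membranes (about 75 µg protein, 50 mM Tris pH 7.4) with 2 nM [3H]-(+)-pentazocine, 180 min at 37 °C. Test compound at 1 µM; inhibition of radioligand binding reported. Non-specific binding with 10 µM unlabeled (+)-pentazocine; filtration and scintillation counting.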

Sigma non-opioid intracellular receptor 1 (Cavia porcellus), sequence (Q60492 whole entry): as above

A word on the pKi: it is −log10 of the Ki, conventionally taken in molar units. The pIC50 is the IC50 on a negative log10 scale, so that one unit is a factor of ten. A lower pIC50 goes with a large IC50. Regarding `C=CCN1C[C@@H]2[C@@H](OC)CC[C@H]1CN2Cc1ccc(OC)cc1OC`, the Activity with RT-4 was 68%; with 5637, 102%; in the assay listed under Sus scrofa, below 25%; in the assay with DAN-G, 101%; in assay [3], 78%; in the assay on MCF7, 84%. Moreover, the Activity in the assay on A-427 [5] was found to be 36%. The pKi was 5.12 in [1] and 5.24 in assay [4]. The pIC50 in the assay with A-427 [2] is 4.57.

Regarding `C=CCN1C[C@H]2[C@H](OC)CC[C@@H]1CN2Cc1ccc(OC)cc1`, the Activity with RT-4 is 94%; with 5637, 81%; in the assay listed under Sus scrofa, below 25%; in the assay on DAN-G, 95%; in assay [3], 107%; in the assay on MCF7 it was 84%. In the assay with A-427 [5], this compound registered an Activity of 48%. Also, the pKi in assay [1] was 4.65; in [4] it was 5.08. This compound showed a pIC50 in the assay on A-427 [2] of 4.69.

`C=CCN1C[C@H]2[C@@H](O)CC[C@@H]1CN2Cc1ccc(OC)cc1`: the Activity with RT-4 was 107%; with 5637 it was 104%; in the assay listed under Sus scrofa it was below 25%; in the assay with DAN-G, 100%; in assay [3], 111%; with MCF7, 99%. Besides, in the assay on A-427 [5], the Activity came out at 90%. Moreover, the pKi in [1] was 5.92; in [4], 6.46. In addition, the Ratio in assay [6] amounted to 4.

In the case of `C=CCN1C[C@@H]2[C@@H](OC)CC[C@H]1CN2Cc1ccc(OC)cc1`, the Activity in the assay with RT-4 is 89%; in the assay with 5637 it was 95%; in the assay listed under Sus scrofa it was below 25%; with DAN-G it was 95%; in assay [3], 99%; in the assay with MCF7 it was 80%. The same compound returned an Activity in the assay on A-427 [5] of 45%. Besides, the pKi in assay [1] is 5.68; in assay [4], 5.46. In addition, the pIC50 in the assay on A-427 [2] is 4.79.

In general, inhibition refers to the share of the control response that was lost under treatment. `C=CCN1C[C@@H]2[C@@H](O)CC[C@H]1CN2Cc1ccc(OC)cc1OC`: the Activity with RT-4 is 103%; in the assay with 5637, 100%; in the assay filed under Sus scrofa, below 25%; in the assay on DAN-G, 87%; in [3], 103%; in the assay on MCF7, 84%. Moreover, in the assay with A-427 [5], the Activity is listed as 79%. Also, the inhibition in the assay listed under Rattus norvegicus turned out to be 6%; in assay [7], 0%.

Take `C=CCN1C[C@H]2[C@H](O)CC[C@@H]1CN2Cc1ccc(OC)cc1OC`: the Activity is 109% in the assay on RT-4; 105% in the assay on 5637; below 25% in the assay listed under Sus scrofa; 91% in the assay with DAN-G; 103% in assay [3]; 102% in the assay on MCF7. In addition, in the assay with A-427 [5], the Activity turned out to be 87%. The inhibition was found to be 35% in the assay listed under Rattus norvegicus and 22% in [7].

For `C=CCN1C[C@@H]2CCC[C@H]1CN2Cc1ccc(OC)cc1`, the Activity is 65% in the assay with RT-4; 87% in the assay on 5637; below 25% in the assay filed under Sus scrofa; 92% with DAN-G; 91% in assay [3]; 65% in the assay with MCF7. The same compound returned an Activity in the assay on A-427 [5] of 42%. In addition, the figures for the pKi in assay [1] and in assay [4] were 6.69 and 7.96, respectively. Also, in [6], the Ratio came to 20.

In the case of `C=CCN1C[C@H]2[C@@H](OC)CC[C@@H]1CN2Cc1ccc(OC)cc1OC`, the Activity is 87% with RT-4; 63% with 5637; below 25% in the assay filed under Sus scrofa; 84% in the assay on DAN-G; 98% in assay [3]; 79% with MCF7. The compound also had an Activity with A-427 [5] of 49%. Further, in assay [1], the pKi is 4.87. For the same compound, the pIC50 in the assay with A-427 [2] is 4.72. In addition, the inhibition in assay [7] amounted to 37%.
